In ChEMBL document CHEMBL1142121, “Triterpenoids from the floral spikes of Betula platyphylla var. japonica and their reversing activity against multidrug-resistant cancer cells” (J Nat Prod, 2007):
Activity calls are given as the source filed them. No cut-off for these calls is given here.

Assays:
[1] = Cytotoxicity against human colchicine-resistant KBC2 cells in presence of 2.5 uM colchicine after 48 hrs by MTT assay; format: cell-based; conditions: KB-C2, 48 h
Procedure, shortened: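 Colchicine-resistant KB-C2 cells, maintained in DMEM/10% FBS with 2 µg/mL colchicine. Seeded at 5 × 10^3 cells/well, preincubated 24 h, then given graded test concentrations (DMSO final <0.5%) together with 2.5 µM colchicine for 48 h at 37 °C, 5% CO2. MTT read-out. IC50 was 50% of vehicle-control absorbance. Mean ± SE, 3–4 experiments.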

COLO 205 = assay: Cytotoxicity against human COLON205 cells after 48 hrs by MTT assay; format: cell-based; conditions: COLO 205, 48 h
Procedure, shortened: (§1)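 MCF7 or COLO205 cells in RPMI1640 with 10% FBS, seeded at 5 × 10^3 cells and preincubated 24 h. Graded concentrations (DMSO final <0.5%) were then applied for 48 h at 37 °C, 5% CO2. Proliferation read by MTT. IC50 was the concentration halving absorbance versus vehicle-treated controls. Mean ± SE of 3–4 experiments.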

KB = assay: Cytotoxicity against human KB cells after 48 hrs by MTT assay; format: cell-based
Procedure, shortened: (§2)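 KB and KB-C2 cells grown in DMEM with 10% FBS, with KB-C2 maintained with 2 µg/mL colchicine. 5 × 10^3 cells/well were preincubated 24 h, then exposed 48 h at 37 °C, 5% CO2 to graded concentrations (DMSO final <0.5%). MTT read-out. IC50 was the concentration giving 50% of vehicle-control absorbance. Mean ± SE of 3–4 experiments.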

K562 = assay: Cytotoxicity against human K562 cells after 48 hrs by MTT assay; format: cell-based; conditions: K562, 48 h
Procedure, shortened: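 K562 leukemia cells, 1 × 10^4 cells/well in medium with 10% FBS, preincubated 24 h. Test samples were then added at various concentrations (DMSO final <0.5%) for 48 h at 37 °C, 5% CO2. MTT assay. IC50 was 50% absorbance relative to vehicle controls. Mean ± SE from 3–4 experiments.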

[2] = Cytotoxicity against human colchicine-resistant KBC2 cells after 48 hrs by MTT assay; format: cell-based; conditions: KB-C2, 48 h; procedure, shortened: as §2
MCF7 = assay: Cytotoxicity against human MCF7 cells after 48 hrs by MTT assay; format: cell-based; conditions: MCF7, 48 h; procedure, shortened: as §1
[3] = Cytotoxicity against human doxorubicin-resistant K562/Adr cells in presence of 1 uM doxorubicin after 48 hrs by MTT assay; format: cell-based
[4] = Cytotoxicity against human doxorubicin-resistant K562/Adr cells after 48 hrs by MTT assay; format: cell-based
Procedure, shortened: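 Doxorubicin-resistant K562/Adr cells, maintained in RPMI1640/10% FBS containing 0.5 µM doxorubicin. Seeded at 1 × 10^4 cells/well, preincubated 24 h, then incubated 48 h at 37 °C, 5% CO2 with graded test concentrations (DMSO final <0.5%). MTT read-out. IC50 was 50% of vehicle-control absorbance. Mean ± SE, 3–4 experiments.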

MDR = assay: Reversal of MDR against KBC2 cells assessed as reduction in cytotoxicity of colchicine at 5 ug/ml; format: functional, cell-based; conditions: Homo sapiens

Compound | IC50 [1] [µM] | IC50 (COLO 205) [µM] | IC50 (KB) [µM] | IC50 (K562) [µM] | IC50 [2] [µM] | IC50 (MCF7) [µM] | IC50 [3] [µM] | IC50 [4] [µM] | Activity (MDR)
CC(C)(O)[C@H]1CC[C@@](C)([C@H]2CC[C@]3(C)[C@@H]2CC[C@@H]2[C@@]4(C)CC[C@@H](OC(=O)CC(=O)O)C(C)(C)[C@@H]4CC[C@]23C)O1 | 65.5 | 55.6 | 60.8 | 57.5 | 69.6 | 64.1 | 42.5 | 47.2 | –
C=C(C)[C@@H](O)CC[C@](C)(O)[C@H]1CC[C@]2(C)[C@@H]1CC[C@@H]1[C@@]3(C)CCC(=O)C(C)(C)[C@@H]3CC[C@]12C | 29.8 | 58.8 | 70.2 | 40.2 | 78.5 | 73.1 | 50.4 | 35.9 | –
CC(=O)O[C@@H]1C[C@@H]2[C@@]3(C)CC[C@@H](OC(C)=O)C(C)(C)[C@@H]3CC[C@@]2(C)[C@]2(C)CC[C@H]([C@]3(C)CC[C@H](C(C)(C)O)O3)[C@@H]12 | 3 | 58 | 35.1 | 26.2 | 62.2 | 78.4 | 23.9 | 33.2 | –
CC(C)(O)[C@H]1CC[C@@](C)([C@H]2CC[C@]3(C)[C@@H]2CC[C@@H]2[C@@]4(C)CCC(=O)C(C)(C)[C@@H]4CC[C@]23C)O1 [OCOTILLONE] | 64.2 | > 100 | > 100 | > 100 | > 100 | > 100 | > 100 | > 100 | –
COC(=O)CC(=O)O[C@@H]1CC[C@]2(C)[C@H]3C[C@@H](OC(C)=O)[C@@H]4[C@@H]([C@]5(C)CC[C@H](C(C)(C)O)O5)CC[C@@]4(C)[C@]3(C)CC[C@H]2C1(C)C [METHYL PAPYRIFERATE] | 3.7 | 49.6 | 33.8 | 32.6 | 31.1 | 48.9 | 10.6 | 36.8 | Active
CC(C)(O)[C@@H]1CC[C@@](C)([C@H]2CC[C@]3(C)[C@@H]2CC[C@@H]2[C@@]4(C)CCC(=O)C(C)(C)[C@@H]4CC[C@]23C)O1 [CABRALEONE] | 62.4 | > 100 | > 100 | > 100 | > 100 | > 100 | > 100 | > 100 | –
COC(=O)CC(=O)O[C@@H]1CC[C@]2(C)[C@H]3CC[C@@H]4[C@@H]([C@]5(C)CC[C@H](C(C)(C)O)O5)CC[C@@]4(C)[C@]3(C)CC[C@H]2C1(C)C | 13.6 | 57.2 | 64.2 | 35.4 | 87 | 63.6 | 41.1 | 31.1 | –
COC(=O)CC(=O)O[C@@H]1CC[C@]2(C)[C@H]3CC[C@@H]4[C@@H]([C@]5(C)CCC(=O)O5)CC[C@@]4(C)[C@]3(C)CC[C@H]2C1(C)C | 3.3 | > 100 | 58 | 47.2 | 30.4 | > 100 | 26.5 | 56.1 | –
CC(=O)O[C@@H]1C[C@@H]2[C@@]3(C)CC[C@@H](O)C(C)(C)[C@@H]3CC[C@@]2(C)[C@]2(C)CC[C@H]([C@]3(C)CC[C@H](C(C)(C)O)O3)[C@@H]12 | 3.5 | 36.7 | 36.5 | 27.5 | 25.7 | 34.2 | 15.3 | 15.4 | –
CC(C)(O)[C@H]1CC[C@@](C)([C@H]2CC[C@]3(C)[C@@H]2CC[C@@H]2[C@@]4(C)CC[C@@H](O)C(C)(C)[C@@H]4CC[C@]23C)O1 | 28.6 | – | 43.4 | 48.5 | 55.3 | 57.9 | 45.2 | 73.9 | –
CC(=O)O[C@@H]1CC[C@]2(C)[C@H]3CC[C@@H]4[C@@H]([C@]5(C)CC[C@H](C(C)(C)O)O5)CC[C@@]4(C)[C@]3(C)CC[C@H]2C1(C)C | 43.6 | 54.2 | 44.8 | 41.6 | 89.6 | 47.5 | 68.3 | 50.5 | –
C=C(C)[C@@H]1CC[C@]2(C(=O)O)CC[C@]3(C)[C@H](CC[C@@H]4[C@@]5(C)CCC(=O)C(C)(C)[C@@H]5CC[C@]43C)[C@@H]12 [BETUNOLIC ACID] | 0.64 | 36.8 | 3.8 | 16.1 | 2.3 | 49 | 48.4 | 73.5 | –
C=C(C)[C@@H]1CC[C@]2(C)[C@H](CCC3=C4CC(C)(C)CC[C@]4(C)CC[C@]32C)[C@@]1(C)CCC(=O)O | 36.3 | 38.1 | 27.5 | 28 | 58 | 37.4 | 24.8 | 25.9 | –
CC1(C)[C@H](O)CC[C@]2(C)[C@H]3CC[C@@H]4[C@@H]([C@]5(C)CCC(=O)O5)CC[C@@]4(C)[C@]3(C)CC[C@@H]12 [CABRALEAHYDROXYLACTONE] | 20.6 | > 100 | > 100 | > 100 | > 100 | > 100 | > 100 | > 100 | –
CC(C)=CCC[C@](C)(O)[C@H]1CC[C@]2(C)[C@@H]1CC[C@@H]1[C@@]3(C)CCC(=O)C(C)(C)[C@@H]3CC[C@]12C [DIPTEROCARPOL] | 38.2 | > 100 | > 100 | > 100 | > 100 | > 100 | > 100 | > 100 | –
CC1(C)C(=O)CC[C@]2(C)[C@H]3CC[C@@H]4[C@@H]([C@]5(C)CCC(=O)O5)CC[C@@]4(C)[C@]3(C)CC[C@@H]12 [CABRALELACTONE] | 28.5 | > 100 | 63.5 | > 100 | > 100 | 97.9 | > 100 | > 100 | –
CC(=O)O[C@@H]1C[C@@H]2[C@@]3(C)CC[C@@H](OC(=O)CC(=O)O)C(C)(C)[C@@H]3CC[C@@]2(C)[C@]2(C)CC[C@H]([C@]3(C)CC[C@H](C(C)(C)O)O3)[C@@H]12 [PAPYRIFERIC ACID] | 60.1 | 52.2 | 47.8 | 47.6 | 66 | 71.7 | 34.5 | 42.5 | –
CC(C)(O)[C@H]1CC[C@@]2(C)C1CC[C@]1(C)[C@@H]2CC[C@@H]2[C@@]3(C)CCC(=O)C(C)(C)[C@@H]3CC[C@]21C (stereo not given in full) [HYDROXYHOPANONE] | > 100 | 77.1 | > 100 | > 100 | > 100 | > 100 | > 100 | > 100 | –
C=C(C)[C@@H]1CC[C@]2(C)[C@H](CC[C@@H]3[C@@H]([C@]4(C)CC[C@H](C(C)(C)O)O4)CC[C@]32C)[C@@]1(C)CCC(=O)OC [METHYL SHOREATE] | 20.1 | 67.7 | 66.6 | 45.3 | 93.5 | 59.7 | 47.1 | 50.9 | –
C=C1CC[C@]2(C)CC[C@]3(C)[C@H](CC[C@@H]4[C@@](C)(CCC(=O)O)[C@H](C(=C)C)CC[C@]43C)[C@@H]2[C@H]1C | > 100 | > 100 | > 100 | > 100 | > 100 | > 100 | > 100 | > 100 | –
